Measured values published in ChEMBL document CHEMBL3044709, “Antimicrobial furostanol saponins from the seeds of Capsicum annuum L. var. acuminatum” (2002).
≈ marks a conversion by molar mass, not a printed value.

Assays:
Format in all cases: functional
Candida albicans = assay: Antimicrobial activity against Candida albicans CBS 562 after 48 hr by agar dilution method; details: CBS 562, 48 h
Summary of the method: (§1)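 Yeast peptone dextrose agar plates, each holding a 2-fold serial dilution of sample (0.5 mL into 9.5 mL medium). Yeast streaked onto the plates and incubated at 28 °C, read at 36 and 48 h. MIC is the lowest concentration tested showing no growth.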

Escherichia coli [1] = assay: Antimicrobial activity against Escherichia coli ATCC 35346 after 48 hr by agar dilution method; details: ATCC 35346, 48 h
Summary of the method: (§2)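 Agar dilution on standard plate count agar: 0.5 mL of a 2-fold serial dilution of sample mixed into 9.5 mL medium, poured into Petri dishes, organism streaked on the surface. Incubated at 28 °C (36 and 48 h). MIC is the lowest tested concentration with no visible growth.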

Saccharomyces cerevisiae [2] = assay: Antimicrobial activity against Saccharomyces cerevisiae Diproval 8167 after 48 hr by agar dilution method; details: Diproval 8167, 48 h; summary of the method: as §1
Bacillus subtilis = assay: Antimicrobial activity against Bacillus subtilis DSM 345 after 48 hr by agar dilution method; details: DSM 345, 48 h; summary of the method: as §2
Escherichia coli [3] = assay: Antimicrobial activity against Escherichia coli DSM 682 after 48 hr by agar dilution method; details: DSM 682, 48 h; summary of the method: as §2
Trichoderma viride = assay: Antimicrobial activity against Hypocrea rufa ATCC 28020 after 48 hr by agar dilution method; details: ATCC 28020, 48 h
Summary of the method: (§3)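 Fungi tested by agar dilution in malt agar. Serial 2-fold sample dilutions (0.5 mL) were mixed with 9.5 mL medium and plated, then streaked with the organism. Incubation at 28 °C for 36 and 48 h. MIC is the lowest tested concentration without growth.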

Saccharomycodes ludwigii = assay: Antimicrobial activity against Saccharomycodes ludwigii Diproval 120 after 48 hr by agar dilution method; details: Diproval 120, 48 h; summary of the method: as §1
Enterococcus faecalis = assay: Antimicrobial activity against Enterococcus faecalis DSM 2570 after 48 hr by agar dilution method; details: DSM 2570, 48 h; summary of the method: as §2
Micrococcus luteus = assay: Antimicrobial activity against Micrococcus luteus DSM 348 after 48 hr by agar dilution method; details: DSM 348, 48 h; summary of the method: as §2
Aspergillus flavus = assay: Antimicrobial activity against Aspergillus flavus ATCC 11655 after 48 hr by agar dilution method; details: ATCC 11655, 48 h; summary of the method: as §3
Penicillium expansum = assay: Antimicrobial activity against Penicillium expansum ATCC 7861 after 48 hr by agar dilution method; details: ATCC 7861, 48 h; summary of the method: as §3
[4] = test system: Staphylococcus epidermidis; assay: Antimicrobial activity against Staphylococcus epidermidis DSM 1798 after 48 hr by agar dilution method; details: DSM 1798, 48 h; summary of the method: as §2
Hanseniaspora uvarum [5] = assay: Antimicrobial activity against Hanseniaspora uvarum CBS 314 after 48 hr by agar dilution method; details: CBS 314, 48 h; summary of the method: as §1
Bacillus licheniformis = assay: Antimicrobial activity against Bacillus licheniformis DSM 13=ATCC 14580 after 48 hr by agar dilution method; details: DSM 13 = ATCC 14580, 48 h; summary of the method: as §2
Hanseniaspora vineae = assay: Antimicrobial activity against Hanseniaspora vineae CBS 2171 after 48 hr by agar dilution method; details: CBS 2171, 48 h; summary of the method: as §1
Aspergillus niger = assay: Antimicrobial activity against Aspergillus niger ATCC 1040 after 48 hr by agar dilution method; details: ATCC 1040, 48 h; summary of the method: as §3
Lacticaseibacillus casei = assay: Antimicrobial activity against Lactobacillus casei DSM 20011 after 48 hr by agar dilution method; details: DSM 20011, 48 h; summary of the method: as §2
Bacillus cereus = assay: Antimicrobial activity against Bacillus cereus DSM 345 after 48 hr by agar dilution method; details: DSM 345, 48 h; summary of the method: as §2
Staphylococcus aureus = assay: Antimicrobial activity against Staphylococcus aureus subsp. aureus DSM 346 after 48 hr by agar dilution method; details: DSM 346, 48 h; summary of the method: as §2
Aspergillus fumigatus = assay: Antimicrobial activity against Aspergillus fumigatus ATCC 1028 after 48 hr by agar dilution method; details: ATCC 1028, 48 h; summary of the method: as §3
[6] = test system: Hanseniaspora guilliermondii; assay: Antimicrobial activity against Hanseniaspora guilliermondii CBS 465 after 48 hr by agar dilution method; details: CBS 465, 48 h; summary of the method: as §1
Saccharomyces cerevisiae [7] = assay: Antimicrobial activity against Saccharomyces cerevisiae Diproval 9109 after 48 hr by agar dilution method; details: Diproval 9109, 48 h; summary of the method: as §1
Setophoma terrestris = assay: Antimicrobial activity against Setophoma terrestris ATCC 11321 after 48 hr by agar dilution method; details: ATCC 11321, 48 h; summary of the method: as §3
Rhizopus arrhizus = assay: Antimicrobial activity against Rhizopus oryzae ATCC 56536 after 48 hr by agar dilution method; details: ATCC 56536, 48 h; summary of the method: as §3
Saccharomyces cerevisiae [8] = assay: Antimicrobial activity against Saccharomyces cerevisiae Diproval 6073 after 48 hr by agar dilution method; details: Diproval 6073, 48 h; summary of the method: as §1
Saccharomyces cerevisiae [9] = assay: Antimicrobial activity against Saccharomyces cerevisiae Diproval 7070 after 48 hr by agar dilution method; details: Diproval 7070, 48 h; summary of the method: as §1
[10] = test system: Schizosaccharomyces pombe; assay: Antimicrobial activity against Schizosaccharomyces pombe Diproval 106 after 48 hr by agar dilution method; details: Diproval 106, 48 h; summary of the method: as §1
Saccharomyces cerevisiae [11] = assay: Antimicrobial activity against Saccharomyces cerevisiae Diproval 404 after 48 hr by agar dilution method; details: Diproval 404, 48 h; summary of the method: as §1
[12] = test system: Lacticaseibacillus rhamnosus; assay: Antimicrobial activity against Lactobacillus rhamnosus DSM 20021 after 48 hr by agar dilution method; details: DSM 20021, 48 h; summary of the method: as §2
Pseudomonas aeruginosa = assay: Antimicrobial activity against Pseudomonas aeruginosa DSM 1117 after 48 hr by agar dilution method; details: DSM 1117, 48 h; summary of the method: as §2
Saccharomyces cerevisiae [13] = assay: Antimicrobial activity against Saccharomyces cerevisiae Diproval 2439 after 48 hr by agar dilution method; details: Diproval 2439, 48 h; summary of the method: as §1
Hanseniaspora uvarum [14] = assay: Antimicrobial activity against Hanseniaspora uvarum AP23 after 48 hr by agar dilution method; details: Distaam AP23, 48 h; summary of the method: as §1
[15] = test system: Lactiplantibacillus plantarum; assay: Antimicrobial activity against Lactobacillus plantarum DSM 20174 after 48 hr by agar dilution method; details: DSM 20174, 48 h; summary of the method: as §2
Hanseniaspora osmophila = assay: Antimicrobial activity against Hanseniaspora osmophila CBS 313 after 48 hr by agar dilution method; details: CBS 313, 48 h; summary of the method: as §1
[16] = test system: Limosilactobacillus fermentum; assay: Antimicrobial activity against Lactobacillus fermentum DSM 20052 after 48 hr by agar dilution method; details: DSM 20052, 48 h; summary of the method: as §2
Stutzerimonas stutzeri = assay: Antimicrobial activity against Pseudomonas stutzeri ATCC 962 after 48 hr by agar dilution method; details: ATCC 962, 48 h; summary of the method: as §2

Compound | MIC (Candida albicans) [µg/mL] | MIC (Escherichia coli [1]) [µg/mL] | MIC (Saccharomyces cerevisiae [2]) [µg/mL] | MIC (Bacillus subtilis) [µg/mL] | MIC (Escherichia coli [3]) [µg/mL] | MIC (Trichoderma viride) [µg/mL] | MIC (Saccharomycodes ludwigii) [µg/mL] | MIC (Enterococcus faecalis) [µg/mL] | MIC (Micrococcus luteus) [µg/mL] | MIC (Aspergillus flavus) [µg/mL] | MIC (Penicillium expansum) [µg/mL] | MIC [4] [µg/mL] | MIC (Hanseniaspora uvarum [5]) [µg/mL] | MIC (Bacillus licheniformis) [µg/mL] | MIC (Hanseniaspora vineae) [µg/mL] | MIC (Aspergillus niger) [µg/mL] | MIC (Lacticaseibacillus casei) [µg/mL] | MIC (Bacillus cereus) [µg/mL] | MIC (Staphylococcus aureus) [µg/mL] | MIC (Aspergillus fumigatus) [µg/mL] | also measured
COC1(CC[C@@H](C)CO[C@@H]2O[C@H](CO)[C@@H](O)[C@H](O)[C@H]2O)O[C@H]2C[C@H]3[C@@H]4CC[C@H]5C[C@@H](O[C@@H]6O[C@H](CO)[C@H](O[C@@H]7O[C@H](CO)[C@@H](O)[C@H](O[C@@H]8O[C@H](CO)[C@@H](O)[C@H](O)[C@H]8O)[C@H]7O[C@@H]7O[C@H](CO)[C@@H](O)[C@H](O[C@@H]8O[C@H](CO)[C@@H](O)[C@H](O)[C@H]8O)[C@H]7O)[C@H](O)[C@H]6O)[C@H](O)C[C@]5(C)[C@H]4CC[C@]3(C)[C@H]2[C@@H]1C (some centres not stated) [O-METHYLCAPSICOSIDE A] | 50 (≈ 34.8 µM) | 1000 (≈ 696 µM) | 50 (≈ 34.8 µM) | > 1000 | 1000 (≈ 696 µM) | 250 (≈ 174 µM) | 50 (≈ 34.8 µM) | > 1000 | > 1000 | > 1000 | 1000 (≈ 696 µM) | > 1000 | 25 (≈ 17.4 µM) | > 1000 | 25 (≈ 17.4 µM) | > 1000 | 1000 (≈ 696 µM) | 1000 (≈ 696 µM) | > 1000 | > 1000 | MIC [6]: 25 µg/mL (≈ 17.4 µM); MIC (Saccharomyces cerevisiae [7]): 50 µg/mL (≈ 34.8 µM); MIC (Setophoma terrestris): 125 µg/mL (≈ 87 µM); MIC (Rhizopus arrhizus): 125 µg/mL (≈ 87 µM); MIC (Saccharomyces cerevisiae [8]): 50 µg/mL (≈ 34.8 µM); MIC (Saccharomyces cerevisiae [9]): 50 µg/mL (≈ 34.8 µM); MIC [10]: 50 µg/mL (≈ 34.8 µM); MIC (Saccharomyces cerevisiae [11]): 50 µg/mL (≈ 34.8 µM); MIC [12]: 1000 µg/mL (≈ 696 µM); MIC (Pseudomonas aeruginosa): > 1000 µg/mL; MIC (Saccharomyces cerevisiae [13]): 50 µg/mL (≈ 34.8 µM); MIC (Hanseniaspora uvarum [14]): 50 µg/mL (≈ 34.8 µM); MIC [15]: 1000 µg/mL (≈ 696 µM); MIC (Hanseniaspora osmophila): 50 µg/mL (≈ 34.8 µM); MIC [16]: 1000 µg/mL (≈ 696 µM); MIC (Stutzerimonas stutzeri): > 1000 µg/mL
COC1(CC[C@@H](C)CO[C@@H]2O[C@H](CO)[C@@H](O)[C@H](O)[C@H]2O)O[C@H]2C[C@H]3[C@@H]4CC[C@H]5C[C@@H](O[C@@H]6O[C@H](CO)[C@H](O[C@@H]7O[C@H](CO)[C@@H](O)[C@H](O[C@@H]8O[C@H](CO)[C@@H](O)[C@H](O)[C@H]8O)[C@H]7O[C@@H]7O[C@H](CO)[C@@H](O)[C@H](O[C@@H]8O[C@H](CO)[C@@H](O)[C@H](O)[C@H]8O)[C@H]7O)[C@H](O)[C@H]6O)CC[C@]5(C)[C@H]4CC[C@]3(C)[C@H]2[C@@H]1C (some centres not stated) [22-O-METHYLCAPSICOSIDE G] | 25 (≈ 17.6 µM) | 1000 (≈ 703 µM) | 25 (≈ 17.6 µM) | > 1000 | 1000 (≈ 703 µM) | 250 (≈ 176 µM) | 12.5 (≈ 8.79 µM) | > 1000 | > 1000 | > 1000 | 500 (≈ 352 µM) | > 1000 | 12.5 (≈ 8.79 µM) | > 1000 | 12.5 (≈ 8.79 µM) | > 1000 | 1000 (≈ 703 µM) | 1000 (≈ 703 µM) | > 1000 | > 1000 | MIC [6]: 12.5 µg/mL (≈ 8.79 µM); MIC (Saccharomyces cerevisiae [7]): 25 µg/mL (≈ 17.6 µM); MIC (Setophoma terrestris): 250 µg/mL (≈ 176 µM); MIC (Rhizopus arrhizus): 125 µg/mL (≈ 87.9 µM); MIC (Saccharomyces cerevisiae [8]): 25 µg/mL (≈ 17.6 µM); MIC (Saccharomyces cerevisiae [9]): 25 µg/mL (≈ 17.6 µM); MIC [10]: 25 µg/mL (≈ 17.6 µM); MIC (Saccharomyces cerevisiae [11]): 25 µg/mL (≈ 17.6 µM); MIC [12]: 1000 µg/mL (≈ 703 µM); MIC (Pseudomonas aeruginosa): > 1000 µg/mL; MIC (Saccharomyces cerevisiae [13]): 25 µg/mL (≈ 17.6 µM); MIC (Hanseniaspora uvarum [14]): 12.5 µg/mL (≈ 8.79 µM); MIC [15]: 1000 µg/mL (≈ 703 µM); MIC (Hanseniaspora osmophila): 25 µg/mL (≈ 17.6 µM); MIC [16]: 1000 µg/mL (≈ 703 µM); MIC (Stutzerimonas stutzeri): > 1000 µg/mL
